Data reported in ChEMBL document CHEMBL1157095, “Antimalarial versus cytotoxic properties of dual drugs derived from 4-aminoquinolines and Mannich bases: interaction with DNA” (J Med Chem, 2010).
The source made the active and inactive calls. No cut-off for these calls is given here.

What was measured:
Nucleic Acid [1] = assay: Binding affinity to pUC18 DNA containing 50% AT assessed as middle of the peak at half height melting temperature at 1 uM by spectrophotometry analysis; assay type: nucleic-acid assay
In short: (§1)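 Drug at 1 μM was mixed with DNA at 15 μM base pairs (15:1 bp:drug) in TE with 5 mM NaCl. Absorbance at 260 nm was recorded from 30-97 °C at 0.5 °C/min, with readings every 0.5 °C. Curves were normalized, smoothed and differentiated. Tmmax = derivative peak maximum; Tmint = middle of the integrated area; Tm1/2 = middle of the peak at half height.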

Mus musculus [2] = assay: Toxicity in ip dosed Swiss mouse assessed as mortality at 50 mg/kg, ip; assay type: organism-based; parameters: dose 50 mg/kg, route intraperitoneal; settings: in vivo
In short: (§2)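 Peters 4-day suppressive test, P. berghei ANKA: 18-20 g mice infected iv with 2 × 10^6 parasitized red cells day 0; compounds freshly made in 10% DMSO in sterile PBS, given ip from 2 h postinfection and on days 1-3; daily dose 30 mg/kg or 50 mg/kg; deaths recorded.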

Plasmodium falciparum [3] = assay: Antiplasmodial activity against chloroquine-susceptible Plasmodium falciparum D6 infected in human erythrocytes assessed as inhibition of [3H]hypoxanthine uptake after 48 hrs; assay type: functional, organism-based
In short: (§3)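 Strains were cultured in A-positive human blood in RPMI 1640 with 10% human serum, 25 mM HEPES and 25 mM NaHCO3, under 10% O2/5% CO2/85% N2 at 37 °C. Microtests used 0.5% parasitemia and 1.5% hematocrit. Tritiated hypoxanthine (1 μCi/well) was added at time zero, then 48 h incubation, freeze-thaw, harvest and scintillation counting. IC50 was taken by nonlinear regression against drug-free controls.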

Plasmodium falciparum [4] = assay: Antiplasmodial activity against chloroquine-susceptible Plasmodium falciparum Voll infected in human erythrocytes assessed as inhibition of [3H]hypoxanthine uptake after 48 hrs; assay type: functional, organism-based; in short: as §3
Nucleic Acid [5] = assay: Binding affinity to polydAdT DNA containing 100% AT assessed as middle of the integrated surface melting temperature at 1 uM by spectrophotometry analysis; assay type: nucleic-acid assay; in short: as §1
Nucleic Acid [6] = assay: Binding affinity to pUC18 DNA at pH 7.5 by spectrofluorimetry analysis; assay type: nucleic-acid assay
In short: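 A 1-10 μM drug solution was titrated at room temperature with linearized pUC18 DNA (50% AT), 0.1-50 μM base pairs final, in TE buffer with 5 mM NaCl (ionic strength 12 mM). Fluorescence used excitation at 320 nm and emission at 340-500 nm, corrected for buffer and instrument response. Kd = DNA concentration giving half-bound drug.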

Nucleic Acid [7] = assay: Binding affinity to polydAdT DNA containing 100% AT assessed as middle of the peak at half height melting temperature at 1 uM by spectrophotometry analysis; assay type: nucleic-acid assay; in short: as §1
Nucleic Acid [8] = assay: Binding affinity to pUC18 DNA at pH 7.5 by UV-Vis spectrophotometry analysis; assay type: nucleic-acid assay
In short: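 A 10 μM drug solution was titrated at room temperature with linearized pUC18 DNA (50% AT), 0.1-50 μM base pairs final. Buffer was TE (10 mM Tris-HCl, 0.1 mM EDTA) with 5 mM NaCl, ionic strength 12 mM. UV-Vis absorption spectra were recorded at 220-380 nm. Kd = DNA concentration at which half the drug is bound.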

Plasmodium falciparum [9] = assay: Antiplasmodial activity against chloroquine-susceptible Plasmodium falciparum L1 infected in human erythrocytes assessed as inhibition of [3H]hypoxanthine uptake after 48 hrs; assay type: functional, organism-based; in short: as §3
Plasmodium falciparum [10] = assay: Antiplasmodial activity against chloroquine-susceptible Plasmodium falciparum 3D7 infected in human erythrocytes assessed as inhibition of [3H]hypoxanthine uptake after 48 hrs; assay type: functional, organism-based
In short: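 Culture in RPMI 1640 with 10% human serum, 25 mM HEPES, 25 mM NaHCO3, A-positive blood, 10% O2/5% CO2/85% N2, 37 C. Isotopic microtest: 0.5% parasitemia, 1.5% hematocrit, 1 μCi tritiated hypoxanthine at time zero, 48 h; freeze-thaw lysis, filter harvest, scintillation count. IC50 = 50% uptake versus drug-free control, nonlinear regression of log dose-response curves.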

Plasmodium falciparum [11] = assay: Antiplasmodial activity against chloroquine-susceptible Plasmodium falciparum K2 infected in human erythrocytes assessed as inhibition of [3H]hypoxanthine uptake after 48 hrs; assay type: functional, organism-based; in short: as §3
Plasmodium berghei [12] = assay: Antiplasmodial activity against Plasmodium berghei ANKA infected in Swiss mice (Mus musculus) assessed as reduction of parasitaemia at 50 mg/kg, intraperitoneally daily for 4 days; assay type: functional, organism-based; parameters: dose 50 mg/kg
In short: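 Swiss mice (18-20 g) infected intravenously on day 0 with 2 × 10^6 P. berghei ANKA parasitized red cells. Compound was freshly prepared in 10% DMSO in sterile PBS and given ip, first 2 h postinfection, then on days +1-3 (4-day suppressive test). On day +4, parasitemia was counted microscopically on Giemsa-stained tail-blood films.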

Plasmodium falciparum [13] = assay: Antiplasmodial activity against chloroquine-susceptible Plasmodium falciparum K14 infected in human erythrocytes assessed as inhibition of [3H]hypoxanthine uptake after 48 hrs; assay type: functional, organism-based; in short: as §3
Plasmodium falciparum [14] = assay: Antiplasmodial activity against chloroquine-susceptible Plasmodium falciparum 8425 infected in human erythrocytes assessed as inhibition of [3H]hypoxanthine uptake after 48 hrs; assay type: functional, organism-based; in short: as §3
Mus musculus [15] = assay: Toxicity in ip dosed Swiss mouse assessed as mortality at 30 mg/kg, ip; assay type: organism-based; parameters: dose 30 mg/kg, route intraperitoneal; settings: in vivo; in short: as §2
Nucleic Acid [16] = assay: Binding affinity to pUC18 DNA containing 50% AT assessed as maximum melting temperature at 1 uM by spectrophotometry analysis; assay type: nucleic-acid assay; in short: as §1
Nucleic Acid [17] = assay: Binding affinity to polydAdT DNA containing 100% AT assessed as maximum melting temperature at 1 uM by spectrophotometry analysis; assay type: nucleic-acid assay; in short: as §1
Plasmodium falciparum [18] = assay: Antiplasmodial activity against chloroquine-susceptible Plasmodium falciparum PA infected in human erythrocytes assessed as inhibition of [3H]hypoxanthine uptake after 48 hrs; assay type: functional, organism-based; in short: as §3
Plasmodium falciparum [19] = assay: Antiplasmodial activity against chloroquine-resistant Plasmodium falciparum Dd2 infected in human erythrocytes assessed as inhibition of [3H]hypoxanthine uptake after 48 hrs; assay type: functional, organism-based
In short: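 Ring-stage infected erythrocytes (0.5% parasitemia, 2.5% hematocrit) exposed to compounds 48 h, then radioactive hypoxanthine 24 h; radioactivity in precipitable material taken as proliferation index for IC50.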

Plasmodium falciparum [20] = assay: Antiplasmodial activity against chloroquine-susceptible Plasmodium falciparum FCR3 infected in human erythrocytes assessed as inhibition of [3H]hypoxanthine uptake after 48 hrs; assay type: functional, organism-based; in short: as §3
MRC5 = assay: Cytotoxicity against human MRC5 after 3 days; assay type: cell-based; settings: MRC5, 72 h
In short: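 MRC-5SV2 cells were grown in Earle's MEM with 5% FCSi and plated at about 10^4 cells/well. After 3 days of incubation, viability was read fluorimetrically with resazurin (ex 550/em 590 nm). Growth reduction was expressed relative to untreated control wells, and CC50 was derived.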

Plasmodium falciparum [21] = assay: Antiplasmodial activity against chloroquine-susceptible Plasmodium falciparum Bres infected in human erythrocytes assessed as inhibition of [3H]hypoxanthine uptake after 48 hrs; assay type: functional, organism-based; in short: as §3
Plasmodium falciparum [22] = assay: Antiplasmodial activity against chloroquine-susceptible Plasmodium falciparum NF54 infected in human erythrocytes assessed as inhibition of [3H]hypoxanthine uptake after 48 hrs; assay type: functional, organism-based
In short: (§4)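 Asynchronous ring-stage cultures in human A Rh+ erythrocytes (RPMI 1640, HEPES, NaHCO3, hypoxanthine, 0.5% Albumax II, 5% CO2, 37 C), 1% parasitemia; top final drug concentration 30 μM. After 24 h, [3H]-hypoxanthine (0.2 μCi/well) added, further 48 h incubation; plates freeze-thawed, harvested, uptake counted; IC50 calculated.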

NCH89 = assay: Antiproliferative activity against human carmustine-resistant NCH-89 cells assessed as BrdU incorporation after 48 hrs; assay type: functional, cell-based; settings: NCH89, 48 h
In short: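 NCH89 glioblastoma cells were seeded at 7 × 10^3 cells/well in replicate wells for 24 h. Compound was then added at 0.1-100 μM. After 48 h, BrdU was added at 100 μM final, and incorporation was detected with a BrdU labeling/detection kit.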

Plasmodium falciparum [23] = assay: Antiplasmodial activity against chloroquine-susceptible Plasmodium falciparum FCM29 infected in human erythrocytes assessed as inhibition of [3H]hypoxanthine uptake after 48 hrs; assay type: functional, organism-based; in short: as §3
Plasmodium falciparum [24] = assay: Antiplasmodial activity against chloroquine, pyrimethamine, cycloguanil-resistant Plasmodium falciparum K1 infected in human erythrocytes assessed as inhibition of [3H]hypoxanthine uptake after 48 hrs; assay type: functional, organism-based; in short: as §4
Nucleic Acid [25] = assay: Binding affinity to pUC18 DNA containing 50% AT assessed as middle of the integrated surface melting temperature at 1 uM by spectrophotometry analysis; assay type: nucleic-acid assay; in short: as §1
Plasmodium falciparum [26] = assay: Antiplasmodial activity against chloroquine-susceptible Plasmodium falciparum W2 infected in human erythrocytes assessed as inhibition of [3H]hypoxanthine uptake after 48 hrs; assay type: functional, organism-based; in short: as §3
Plasmodium berghei [27] = assay: Antiplasmodial activity against Plasmodium berghei ANKA infected in Swiss mice (Mus musculus) assessed as reduction of parasitaemia at 10 mg/kg, intraperitoneal every day for 4 days; assay type: functional; settings: ip, 96 h

| SMILES | Tm (Nucleic Acid [1]) | IC90 (Plasmodium falciparum [3]) | IC90 (Plasmodium falciparum [4]) | Tm (Nucleic Acid [5]) | Kd (Nucleic Acid [6]) | Tm (Nucleic Acid [7]) | Kd (Nucleic Acid [8]) | IC90 (Plasmodium falciparum [9]) | IC90 (Plasmodium falciparum [11]) | IC90 (Plasmodium falciparum [13]) | IC90 (Plasmodium falciparum [14]) | Tm (Nucleic Acid [16]) | Tm (Nucleic Acid [17]) | IC90 (Plasmodium falciparum [18]) | IC90 (Plasmodium falciparum [20]) | IC50 (MRC5) | IC90 (Plasmodium falciparum [21]) | IC50 (NCH89) | Tm (Nucleic Acid [25]) | IC90 (Plasmodium falciparum [26]) | other results |
| --- | --- | --- | --- | --- | --- | --- | --- | --- | --- | --- | --- | --- | --- | --- | --- | --- | --- | --- | --- | --- | --- |
| Clc1ccc2c(NCCNC(CCN3CCCCC3)c3ccccc3)ccnc2c1 (stereo unspecified) | 75 °C | 0.016 µM | 0.0684 µM | 46.4 °C | 4 µM | 46.5 °C | 1 µM | 0.0735 µM | 0.105 µM | 0.205 µM | 0.0128 µM | 73 °C | 46 °C | 0.0689 µM | 0.0731 µM | 8 µM | 0.0767 µM | 5.6 µM | 74.4 °C | 0.0746 µM | Activity (Mus musculus [2]): Toxic; IC50 (Plasmodium falciparum [3]): 0.0109 µM; IC50 (Plasmodium falciparum [4]): 0.0385 µM; IC50 (Plasmodium falciparum [9]): 0.0439 µM; IC50 (Plasmodium falciparum [10]): 0.0099 µM; IC90 (Plasmodium falciparum [10]): 0.0158 µM; IC50 (Plasmodium falciparum [11]): 0.0581 µM; Activity (Plasmodium berghei [12]): Active; IC50 (Plasmodium falciparum [13]): 0.076 µM; IC50 (Plasmodium falciparum [14]): 0.008 µM; Activity (Mus musculus [15]): Toxic; IC50 (Plasmodium falciparum [18]): 0.0412 µM; IC50 (Plasmodium falciparum [19]): 0.0239 µM; IC50 (Plasmodium falciparum [20]): 0.0442 µM; IC50 (Plasmodium falciparum [21]): 0.0465 µM; IC50 (Plasmodium falciparum [22]): 0.0087 µM; IC50 (Plasmodium falciparum [23]): 0.135 µM; IC90 (Plasmodium falciparum [23]): 0.296 µM; IC50 (Plasmodium falciparum [24]): 0.0326 µM; IC50 (Plasmodium falciparum [26]): 0.044 µM |
| CCN(CC)CCCC(C)Nc1ccnc2cc(Cl)ccc12 (stereo unspecified) [CHLOROQUINE] | 74.7 °C | 0.0444 µM | 0.316 µM | 46.6 °C | 9 µM | 47 °C | 7.5 µM | 0.418 µM | 0.912 µM | 1.13 µM | 0.0592 µM | 73.2 °C | 46.9 °C | 0.483 µM | 0.685 µM | 64 µM | 0.614 µM | 41.2 µM | 73.7 °C | 0.693 µM | inhibition in vivo at 10 mg/kg (Plasmodium berghei [27]): 98.9% |
